TAAR1 antagonist = human TAAR1 antagonism. Q96RJ0. inhibition, % at 3 µM. CHO RD-HGA16 TAAR1, Fluo-8 calcium fluorescence, antagonist. 360,000 compounds, 1.5% hits;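 active means inhibition above a per-plate cutoff, the mean inhibition of test compounds on that plate plus 3 SD, cut at about 49% in these data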
Target sequence (Q96RJ0 whole entry, looked up): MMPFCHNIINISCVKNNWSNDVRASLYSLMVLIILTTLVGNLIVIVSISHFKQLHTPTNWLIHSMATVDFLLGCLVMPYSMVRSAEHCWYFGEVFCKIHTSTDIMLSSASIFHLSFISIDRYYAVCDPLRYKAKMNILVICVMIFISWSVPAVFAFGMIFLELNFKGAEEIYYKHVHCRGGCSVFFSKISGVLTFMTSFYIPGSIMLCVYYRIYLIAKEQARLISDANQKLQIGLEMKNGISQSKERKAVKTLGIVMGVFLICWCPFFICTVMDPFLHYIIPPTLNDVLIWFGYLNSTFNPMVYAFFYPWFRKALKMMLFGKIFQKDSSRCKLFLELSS
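System: CHO RD-HGA16 cells bearing hTAAR1. Reagent: EC80 β-phenethylamine stimulus. Schedule: seeding 17-24 h prior, 75-min 37 °C, 30-min RT dye loading. Signal: Fluo-8 intracellular calcium dye fluorescence, real-time kinetic reads. Read-out: % inhibition from peak post-agonist over basal fluorescence ratio. Benchmarks: vehicle wells and EC80 agonist wells. Replicates: n of 1.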
TAAR1 ag = human TAAR1 agonism | Q96RJ0 | CHO RD-HGA16 TAAR1, Fluo-8 calcium fluorescence; vehicle wells 0%, saturating PEA agonist 100% | activation, % at 3 µM | 360,000 compounds, 0.99% hits | AID 624467;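 active means activation above the mean activation of all test compounds in the run plus 3 SD, cut at about 38% in these data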
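System: CHO-derived RD-HGA16 cells with stable Gα16 and human TAAR1. Times: 17-24 h plating, Fluo-8 75 min 37 °C, 30 min RT. Measured by: calcium-sensitive Fluo-8 signal, excitation 470-495, emission 515-575 nm. Read-out basis: % activation relative to PEA EC100 response. Control set: DMSO and PEA EC100. Repeats: no replicates (n 1).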
GalR3 antagonist = antagonists of human GalR3 | inhibition, % at 3 µM | 360,000 compounds, 0.44% hits | AID 651719 | O60755 | HEK293 GalR3-CNG cAMP membrane potential fluorescence; galR3 body fused to GalR1 C-terminus;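 active means inhibition above the screen-wide average plus 3 SD, cut at about 13% in these data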;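 further: forskolin and galanin both at EC90 stimulate the cells; cAMP rise reported by CNG channel membrane potential dye signal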
Target sequence (O60755 1-299 limits assumed): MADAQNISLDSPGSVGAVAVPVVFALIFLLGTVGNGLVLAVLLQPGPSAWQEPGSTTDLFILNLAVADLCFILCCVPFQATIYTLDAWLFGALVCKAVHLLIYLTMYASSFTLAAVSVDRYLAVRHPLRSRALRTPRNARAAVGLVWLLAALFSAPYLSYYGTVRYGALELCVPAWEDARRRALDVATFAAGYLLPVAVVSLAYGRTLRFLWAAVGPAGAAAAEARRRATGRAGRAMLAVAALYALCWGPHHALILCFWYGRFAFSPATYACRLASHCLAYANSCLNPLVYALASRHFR
OX1R antag-1 = blocks the human orexin 1 receptor | O43613 | CHO/OX1R cells, Fluo-8 calcium fluorescence, orexin A | inhibition, % at 5 µM | 330,000 compounds, 0.43% hits | AID 434989;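 active means inhibition above its plate's threshold, mean inhibition of all tested compounds on the plate plus 3 SD, cut at about 37% in these data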
OX1R antag-2 = blocks the human orexin 1 receptor; O43613; OX1R-expressing cells, FRET antagonist read-out; inhibition, % at 6.6 µM; 330,000 compounds, 1.8% hits; in the data active means inhibition mostly above about 38%, no sharp cut-off; inactive means mostly below about 40%
CHO parental Ca = counter-screen: ATP calcium response change in parental CHO cells; parental CHO-K1, ATP-induced calcium, Fluo-8 fluorescence; inhibition, % at 5.6 µM; 330,000 compounds, 0.63% hits; AID 463079;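 active means inhibition above that plate's mean sample inhibition plus 3 SD, cut at about 26% in these data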
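material = parental CHO cells | also added = ATP as calcium-mobilizing challenge | dosing = single point at 5.6 µM | detection = intracellular calcium via Fluo-8 no-wash fluorescent dye | read-out = % inhibition | benchmarks = low control ATP plus DMSO, high control DMSO only | repeats = one well per compound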
TAAR1 ag conf = human TAAR1 agonism, confirmed | shares compounds with TAAR1 ag | CHO RD-HGA16 TAAR1, Fluo-8 calcium fluorescence; scaled: DMSO 0%, maximal phenethylamine 100% | activation, % at 3 µM | 2,400 compounds, 82% hits | AID 651783;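 active means activation above a cutoff set at the run's mean compound activation plus 3 SD, cut at about 39% in these data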
Ga16 nonsel ag = counter-screen for TAAR1 agonists: nonselective agonists in parental cells; shares compounds with TAAR1 ag; CHO-Ga16 parental, Fluo-8 calcium fluorescence; normalized to maximal ATP response, DMSO zero; activation, % at 3 µM; 2,400 compounds, 50% hits; AID 651787;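 active means activation above the run cutoff, the mean activation over all tested wells plus 3 SD, cut at about 12% in these data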
TAAR1 desens = TAAR1 response desensitization, agonist counter-screen; shares compounds with TAAR1 ag; CHO RD-HGA16 hTAAR1, Fluo-8 calcium, beta-PEA response inhibition; inhibition, % at 3 µM; 2,400 compounds, 46% hits; AID 651951;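 active means inhibition above the run cutoff, the mean inhibition of all test compounds plus 3 SD, cut at about 49% in these data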;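 further: beta-PEA stimulus applied at its EC80; loss of beta-PEA calcium signal after compound pretreatment read as receptor desensitization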
Ga16 antag count = nonselective Ga16 antagonism, counter-screen. 2,400 compounds, 39% hits. CHO-Ga16 ATP-induced calcium, Fluo-8 fluorescence. shares compounds with TAAR1 ag. AID 651952. inhibition, % at 3 µM;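 active means inhibition above the plate's mean compound inhibition plus 3 SD, computed per plate, cut at about 22% in these data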
Large screens that a line does not name were inactive (follow-up assays come after a bar, where shown). In the library only some 4.2% were active in any assay of this set; here they are far more common.

CC(=O)OC[C@]1(OC(C)=O)C[C@@]23CC[C@H]4[C@@](C)(CCC[C@@]4(C)C(=O)O)[C@@H]2CC[C@@H]1C3	none
COC(=O)Cn1c2ccc(Cl)cc2c2nc(C)sc21	none
CC(C)(c1ccccc1)c1ccc(OCCCN2CCNCC2)cc1	TAAR1 ag 50.3 | TAAR1 ag conf inactive | Ga16 nonsel ag inactive | TAAR1 desens inactive | Ga16 antag count inactive
COc1ccc(NC(=O)C2Cc3c(-c4cccc(F)c4)ccnc3O2)cc1 (stereo not drawn)	none (no result: OX1R antag-1, OX1R antag-2, CHO parental Ca)
COc1cc(C2c3cc4c(cc3OC(NCCc3ccccc3)C2C)OCO4)cc(OC)c1OC (stereo not drawn)	TAAR1 antagonist 91, TAAR1 ag 97 (no result: OX1R antag-1, OX1R antag-2, CHO parental Ca) | TAAR1 ag conf 97 | Ga16 nonsel ag inactive | TAAR1 desens 100 | Ga16 antag count inactive
CCC(C)NS(=O)(=O)c1ccc(NC(=O)c2cccs2)cc1 (stereo not drawn)	none
Cc1ccc(NS(=O)(=O)c2ccc(C(=O)NCc3ccccn3)cc2)cc1	TAAR1 ag 96.0 | TAAR1 ag conf 110.0 | Ga16 nonsel ag 60.3 | TAAR1 desens 54.0 | Ga16 antag count 30.8
CN(C)CCCN(C(=O)c1ccc(S(=O)(=O)N(C)C)cc1)c1nc2ccc(F)cc2s1	none
CC(=O)N1CCN(c2ccccc2NC(=O)c2cccc3c(Cl)cccc23)CC1	none (no result: OX1R antag-1, OX1R antag-2, CHO parental Ca)
C=CCn1c(SC(C)C(=O)NCC2CCCO2)nnc1-c1ccc(OC)cc1 (stereo not drawn)	none
COc1ccc(OCCCN2CCC(C(O)(c3ccccc3)c3ccccc3)CC2)cc1	TAAR1 ag 38.4 (no result: OX1R antag-1, OX1R antag-2, CHO parental Ca) | TAAR1 ag conf 42.5 | Ga16 nonsel ag 20.1 | TAAR1 desens inactive | Ga16 antag count 22.2
CCCOc1ccc(C(=O)NNC(=S)NC(=O)c2cc(-c3ccc(Cl)cc3)nc3ccccc23)cc1	TAAR1 antagonist 85, TAAR1 ag 62 | TAAR1 ag conf 105 | Ga16 nonsel ag 78 | TAAR1 desens 103 | Ga16 antag count 94
N#Cc1ccc(OCCCN2CCC(C(O)(c3ccccc3)c3ccccc3)CC2)cc1	TAAR1 ag 40.0 (no result: OX1R antag-1, OX1R antag-2, CHO parental Ca) | TAAR1 ag conf 54.5 | Ga16 nonsel ag 18.4 | TAAR1 desens inactive | Ga16 antag count inactive
Cc1ccc(NS(=O)(=O)c2ccc(C(=O)NCc3ccncc3)cc2)cc1	TAAR1 ag 69.2 | TAAR1 ag conf 60.6 | Ga16 nonsel ag 25.3 | TAAR1 desens inactive | Ga16 antag count 31.9
COc1ccc(Nc2cc(C)nc(N3CCOCC3)n2)cc1	TAAR1 ag 49 | TAAR1 ag conf 70 | Ga16 nonsel ag inactive | TAAR1 desens inactive | Ga16 antag count inactive
COc1ccc(NC(=O)Cc2ccc(Cl)cc2Cl)cn1	TAAR1 ag 56 | TAAR1 ag conf inactive | Ga16 nonsel ag inactive | TAAR1 desens inactive | Ga16 antag count inactive
CCOc1ccc(NS(=O)(=O)c2ccc(C(=O)NCC3(N(C)C)CCCCC3)cc2)cc1	TAAR1 ag 66, CHO parental Ca 55 | TAAR1 ag conf inactive | Ga16 nonsel ag inactive | TAAR1 desens inactive | Ga16 antag count 27
Cc1ccc(NS(=O)(=O)c2ccc(C(=O)NCC(c3ccco3)N3CCCCC3)cc2)cc1 (stereo not drawn)	TAAR1 antagonist 63, TAAR1 ag 91 | TAAR1 ag conf 73 | Ga16 nonsel ag 33 | TAAR1 desens inactive | Ga16 antag count 28
COc1ccc(OC)c(/C=C2/Sc3ccccc3C2=O)c1	TAAR1 antagonist 61, TAAR1 ag 74, OX1R antag-1 57, CHO parental Ca 37 | TAAR1 ag conf inactive | Ga16 nonsel ag 29 | TAAR1 desens inactive | Ga16 antag count 50
COC(=O)N1CCC2CC1c1c(Cl)cccc12 (stereo not drawn)	none (no result: OX1R antag-1, OX1R antag-2, CHO parental Ca)
NC(=O)c1ccc(-c2nnn(CC(=O)N(C3CCCCC3)C3CCS(=O)(=O)C3)n2)cc1 (stereo not drawn)	none
Cc1ccc2cc(CN(CCN(C)C)C(=O)Nc3ccc(Cl)cc3)c(=O)[nH]c2c1	none
COc1cc(C(c2sc3nc(C)nn3c2O)N2CCc3ccccc3C2)cc(OC)c1OC (stereo not drawn)	TAAR1 ag 45 (no result: GalR3 antagonist) | TAAR1 ag conf 45 | Ga16 nonsel ag inactive | TAAR1 desens inactive | Ga16 antag count inactive
Cn1c(=O)c2c(nc(N3CCc4ccccc4C3)n2Cc2ccccc2F)n(C)c1=O	none
O=C(C(=O)N(C1CCCCC1)C1CCCCC1)c1ccccc1	none (no result: OX1R antag-1, OX1R antag-2, CHO parental Ca)
COc1ccc(N(C(=O)CNC(=O)c2cccs2)C(C(=O)NC2CCCC2)c2ccncc2)cc1 (stereo not drawn)	none
COc1cccc(C(c2sc3ncnn3c2O)N2CCc3ccccc3C2)c1 (stereo not drawn)	TAAR1 ag 73 (no result: GalR3 antagonist) | TAAR1 ag conf 82 | Ga16 nonsel ag inactive | TAAR1 desens inactive | Ga16 antag count inactive
C=CC[C@@H](CC(=O)N[C@@H](CO)Cc1ccccc1)C(=O)NC[C@@H](OC(=O)[C@@H](CC=C)CC(=O)OC(C)(C)C)c1ccccc1	none
O=S(=O)(Nc1cccnc1)c1ccc(C2CCCCC2)cc1	TAAR1 ag 56, OX1R antag-1 42, CHO parental Ca 35 | TAAR1 ag conf 71 | Ga16 nonsel ag 28 | TAAR1 desens inactive | Ga16 antag count 31
Cc1cccc(Cn2c(N3CCc4ccccc4C3)nc3c2c(=O)[nH]c(=O)n3C)c1	none
CC(C)[C@H](NC(=O)c1ccccc1)C(=O)Nc1cccc(S(=O)(=O)N2CCOCC2)c1	none
Oc1ccc(/C=N/Nc2nccnc2Cl)c(O)c1	none
COc1cc(SC)ccc1C(=O)Nc1cc(C)c(OCC(=O)N2CCOCC2)c(C)c1	none
Cc1c(Cl)cccc1NC(=O)Nc1ccc(C(N)=O)cc1	TAAR1 ag 51.8 | TAAR1 ag conf 59.7 | Ga16 nonsel ag inactive | TAAR1 desens inactive | Ga16 antag count inactive
CC(C)CNC(=O)COC(=O)CCC(=O)c1cccs1	none
OC(c1ccccc1)(c1ccccc1)C1CCN(CCCOc2cccc(Cl)c2)CC1	TAAR1 antagonist 50.0, TAAR1 ag 39.5 (no result: OX1R antag-1, OX1R antag-2, CHO parental Ca) | TAAR1 ag conf 42.3 | Ga16 nonsel ag 26.7 | TAAR1 desens inactive | Ga16 antag count 49.5
CN(C)CCCN(C(=O)c1ccc(S(=O)(=O)N2CCc3ccccc3C2)cc1)c1nc2ccc(F)cc2s1	TAAR1 antagonist 50, TAAR1 ag 75 | TAAR1 ag conf 69 | Ga16 nonsel ag 46 | TAAR1 desens inactive | Ga16 antag count 42

Screening data as filed in PubChem BioAssay.
